Reference: ChEMBL document CHEMBL2062476, “One pot efficient diversity oriented synthesis of polyfunctional styryl thiazolopyrimidines and their bio-evaluation as antimalarial and anti-HIV agents” (Eur J Med Chem, 2012)
Values after ≈ are worked out from the molar mass of the structure shown.

Legend:
[1] = Cytotoxicity against african green monkey Vero C1008 cells incubated for 72 hrs by resazurin dye based fluorometric assay; type: cell-based; settings: chlorocebus sabaeus
Method in brief: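 Vero (C1008) cells grown in MEM with 15% FBS, 37 °C, 5% CO2; trypsinized, seeded at 1 × 10^5 cells/mL and left to adhere overnight. Serial compound dilutions added for 72 h. Resazurin added, fluorescence read after 4 h; CC50 derived from viability.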

Plasmodium falciparum [2] = assay: Antimalarial activity against chloroquine sensitive Plasmodium falciparum 3D7 infected in RBCs incubated for 72 hrs by SYBRgreen dye based fluorometric assay; type: functional, organism-based; settings: 3D7, 72 h
Method in brief: (§1)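 Parasites kept in RPMI-1640 (HEPES) with 0.5% AlbuMaxII, 0.2% glucose, 0.2% NaHCO3, 15 µM hypoxanthine, 37 °C, 5% CO2. Compounds in DMSO (10mg/mL stock), two-fold serial dilutions. Infected erythrocytes added at 4% haematocrit, 1% parasitaemia, incubated 72 h. Lysis buffer with SYBR green added for 4 h in the dark at room temp. Fluorescence read at ex 485/em 535 nm. IC50 taken from parasite DNA content relative to controls.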

[3] = Selectivity index, ratio of CC50 for african green monkey Vero C1008 cells to IC50 for chloroquine resistant Plasmodium falciparum K1; type: functional
Method in brief: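 Vero C1008 cells grown in MEM with 15% FBS. Seeded at 1 × 10^5 cells/mL, left to adhere overnight, then exposed to serial compound dilutions for 72 h. Viability read by resazurin fluorescence after 4 h and CC50 derived. SI = CC50 / IC50 against K1, with IC50 from the 72 h SYBR green parasite assay.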

[4] = tested on: Human immunodeficiency virus; assay: Inhibition of HIV reverse transcriptase activity at 10 ug/ml incubated at 37 degC for 1 hr by ELISA RT assay
Method in brief: (§2)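 Colorimetric ELISA kit: template/primer with dNTPs (digoxigenin- and biotin-labelled dUTP) plus HIV-1 RT in lysis buffer, 60 µl total, 37 °C for 1 h; no-RT lysis buffer as negative control. Product captured on streptavidin plate 1 h at 37 °C, anti-DIG-POD (200 mU/mL) 1 h, ABTS substrate; OD 405 nm (reference 490 nm).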

Plasmodium falciparum [5] = assay: Antimalarial activity against chloroquine resistant Plasmodium falciparum K1 infected in RBCs incubated for 72 hrs by SYBRgreen dye based fluorometric assay; type: functional, organism-based; settings: K1, 72 h; method in brief: as §1
[6] = Selectivity index, ratio of CC50 for african green monkey Vero C1008 cells to IC50 for chloroquine sensitive Plasmodium falciparum 3D7; type: functional
Method in brief: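 SI = CC50 in Vero cells (resazurin, 72 h) divided by IC50 against P. falciparum 3D7. The IC50 came from a SYBR green assay: cultures in RPMI-1640 with 0.5% AlbuMaxII and 15 µM hypoxanthine, 4% haematocrit, 1% parasitaemia, two-fold dilutions, 72 h at 37 °C. Lysis with SYBR green for 4 h, read at ex 485/em 535 nm.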

[7] = tested on: Human immunodeficiency virus; assay: Inhibition of HIV reverse transcriptase activity at 100 ug/ml incubated at 37 degC for 1 hr by ELISA RT assay; method in brief: as §2

Structure (SMILES) | CC50 at 72 h [1] [µg/mL] | IC50 (Plasmodium falciparum [2]) [µg/mL] | Ratio CC50/IC50 [3] | inhibition [4] [%] | IC50 (Plasmodium falciparum [5]) [µg/mL] | Ratio CC50/IC50 [6] | inhibition [7] [%]
CC1=CSC2=NC(/C=C/c3ccc(F)cc3)=C(C(=O)/C=C/c3ccc(F)cc3)C(c3ccccc3)N12 (centres undefined) | 306 (≈ 616 µM) | 2.68 (≈ 5.4 µM) | 192.53 | 30 | 1.59 (≈ 3.2 µM) | 114.22 | 59.2
COc1ccc(/C=C/C(=O)C2=C(/C=C/c3ccc(OC)cc3)N=C3SC=C(C)N3C2c2cc(OC)c(OC)c(OC)c2)cc1 (centres undefined) | 348 (≈ 570 µM) | 1.57 (≈ 2.57 µM) | 489.94 | 30.1 | 0.71 (≈ 1.16 µM) | 221.57 | 51.3
CC1=CSC2=NC(/C=C/c3ccccc3)=C(C(=O)/C=C/c3ccccc3)C(c3ccc(Cl)cc3)N12 (centres undefined) | 320 (≈ 646 µM) | 0.5 (≈ 1.01 µM) | 1183.89 | 23.6 | 0.27 (≈ 0.545 µM) | 639.3 | 30.6
CC1=CSC2=NC(/C=C/c3ccc(OCc4ccccc4)cc3)=C(C(=O)/C=C/c3ccc(OCc4ccccc4)cc3)C(c3ccc(Cl)cc3)N12 (centres undefined) | > 500 | 6.97 (≈ 9.85 µM) | >25.56 | 17.6 | 19.6 (≈ 27.6 µM) | >71.74 | 18.6
CC1=CSC2=NC(/C=C/c3cccc(Cl)c3)=C(C(=O)/C=C/c3cccc(Cl)c3)C(c3ccc(Cl)cc3)N12 (centres undefined) | 317 (≈ 563 µM) | 2.25 (≈ 3.99 µM) | >417.5 | 13.2 | < 0.76 | 141.02 | 16.6
CC1=CSC2=NC(/C=C/c3ccccc3)=C(C(=O)/C=C/c3ccccc3)C(c3ccccc3)N12 (centres undefined) | 195 (≈ 424 µM) | 0.57 (≈ 1.24 µM) | 247.43 | 42.3 | 0.79 (≈ 1.72 µM) | 342.93 | 49.6
CC1=CSC2=NC(/C=C/c3ccccc3Cl)=C(C(=O)/C=C/c3ccccc3Cl)C(c3ccc(Cl)cc3)N12 (centres undefined) | 430 (≈ 762 µM) | 5.9 (≈ 10.5 µM) | 154.03 | 18 | 2.79 (≈ 4.95 µM) | 72.84 | 26.1
CC1=CSC2=NC(/C=C/c3ccc(Br)cc3)=C(C(=O)/C=C/c3ccc(Br)cc3)C(c3ccccc3)N12 (centres undefined) | 282 (≈ 457 µM) | 5.38 (≈ 8.7 µM) | 112.93 | 39.8 | 2.5 (≈ 4.04 µM) | 52.48 | 55.4
COc1ccc(C2C(C(=O)/C=C/c3ccc(Cl)cc3)=C(/C=C/c3ccc(Cl)cc3)N=C3SC=C(C)N32)cc1 (centres undefined) | 273 (≈ 487 µM) | 5.3 (≈ 9.47 µM) | 182.89 | 31.2 | 1.49 (≈ 2.66 µM) | 51.42 | 50.9
Cc1ccnc2c1NC(=O)c1cccnc1N2C1CC1 | – | – | – | 97.9 | – | – | –
CC1=CSC2=NC(/C=C/c3ccccc3Cl)=C(C(=O)/C=C/c3ccccc3Cl)C(c3ccccc3)N12 (centres undefined) | 206 (≈ 389 µM) | 0.56 (≈ 1.06 µM) | 572.25 | 38.9 | 0.36 (≈ 0.68 µM) | 367.88 | 73.4
COc1ccc(C2C(C(=O)/C=C/c3cccs3)=C(/C=C/c3cccs3)N=C3SC=C(C)N32)cc1 (centres undefined) | 235 (≈ 468 µM) | 5.17 (≈ 10.3 µM) | 115.83 | 47.7 | 2.03 (≈ 4.04 µM) | 45.48 | 54.4
COc1ccc(C2C(C(=O)/C=C/c3ccc4c(c3)OCO4)=C(/C=C/c3ccc4c(c3)OCO4)N=C3SC=C(C)N32)cc1 (centres undefined) | 418 (≈ 722 µM) | 3.94 (≈ 6.81 µM) | – | 58.8 | 1.14 (≈ 1.97 µM) | 106 | 70.8
CC1=CSC2=NC(/C=C/c3ccc(Cl)cc3)=C(C(=O)/C=C/c3ccc(Cl)cc3)C(c3ccc(Cl)cc3)N12 (centres undefined) | 309 (≈ 548 µM) | 0.85 (≈ 1.51 µM) | 515.05 | 10.6 | 0.6 (≈ 1.06 µM) | 363.57 | 11.4
CC1=CSC2=NC(/C=C/c3ccc4c(c3)OCO4)=C(C(=O)/C=C/c3ccc4c(c3)OCO4)C(c3ccccc3)N12 (centres undefined) | 497 (≈ 905 µM) | 5.07 (≈ 9.24 µM) | 455.71 | – | 1.09 (≈ 1.99 µM) | 97.97 | –
CC1=CSC2=NC(/C=C/c3ccc(Cl)cc3)=C(C(=O)/C=C/c3ccc(Cl)cc3)C(c3ccccc3)N12 (centres undefined) | 252 (≈ 477 µM) | 5.15 (≈ 9.73 µM) | 93.17 | 42.6 | 2.71 (≈ 5.12 µM) | 49.03 | 53.4
COc1cc(/C=C/C(=O)C2=C(/C=C/c3cc(OC)c(OC)c(OC)c3)N=C3SC=C(C)N3C2c2ccccc2)cc(OC)c1OC (centres undefined) | 260 (≈ 407 µM) | 0.5 (≈ 0.78 µM) | >868.23 | 5.69 | < 0.3 | 520.94 | 66.9
COc1cc(/C=C\C2=C(C(=O)/C=C/c3cc(OC)c(OC)c(OC)c3)C(c3cc(OC)c(OC)c(OC)c3)N3C(C)=CSC3=N2)cc(OC)c1OC (centres undefined) | 167 (≈ 228 µM) | 6.82 (≈ 9.33 µM) | >219.3 | 48.4 | < 0.76 | 24.44 | 55.9
COc1ccc(/C=C/C(=O)C2=C(/C=C/c3ccc(OC)cc3)N=C3SC=C(C)N3C2c2ccccc2)cc1 (centres undefined) | 358 (≈ 688 µM) | 2.19 (≈ 4.21 µM) | >471.31 | 40.6 | < 0.76 | 163.56 | 32.7
CC1=CSC2=NC(/C=C/c3ccc(Br)cc3)=C(C(=O)/C=C/c3ccc(Br)cc3)C(c3ccc(Cl)cc3)N12 (centres undefined) | 420 (≈ 643 µM) | 1.27 (≈ 1.95 µM) | 344.06 | 17.8 | 1.22 (≈ 1.87 µM) | 330.51 | 26.5
COc1ccc(C2C(C(=O)/C=C/c3ccc(F)cc3)=C(/C=C/c3ccc(F)cc3)N=C3SC=C(C)N32)cc1 (centres undefined) | 261 (≈ 495 µM) | 5.15 (≈ 9.78 µM) | 239.29 | 9.22 | 1.09 (≈ 2.07 µM) | 50.65 | 41.4
COc1ccc(C2C(C(=O)/C=C/c3ccccc3)=C(/C=C/c3ccccc3)N=C3SC=C(C)N32)cc1 (centres undefined) | 211 (≈ 430 µM) | 2.11 (≈ 4.3 µM) | 248.11 | 39.4 | 0.85 (≈ 1.73 µM) | 99.95 | 48.6
CC1=CSC2=NC(/C=C/c3cccc(Cl)c3)=C(C(=O)/C=C/c3cccc(Cl)c3)C(c3ccccc3)N12 (centres undefined) | 286 (≈ 540 µM) | 0.79 (≈ 1.49 µM) | 238.29 | 15.4 | 1.2 (≈ 2.27 µM) | 361.96 | 54.5
CC1=CSC2=NC(/C=C/c3ccc(OCc4ccccc4)cc3)=C(C(=O)/C=C/c3ccc(OCc4ccccc4)cc3)C(c3ccccc3)N12 (centres undefined) | > 500 | 24.5 (≈ 36.4 µM) | >116.28 | 47.7 | 4.3 (≈ 6.39 µM) | >20.39 | 56.3
